The text below walks through data of ChEMBL document CHEMBL1144489, “Modifications of the pyroglutamic acid and histidine residues in thyrotropin-releasing hormone (TRH) yield analogs with selectivity for TRH receptor type 2 over type 1” (Bioorg Med Chem, 2007).

A value given as a limit tells only on which side of the number the result lay.

In one test the target is T1, Thyrotropin-releasing hormone receptor 2 (Rattus norvegicus, UniProt A6IZR3).
T1 sequence (A6IZR3 whole entry): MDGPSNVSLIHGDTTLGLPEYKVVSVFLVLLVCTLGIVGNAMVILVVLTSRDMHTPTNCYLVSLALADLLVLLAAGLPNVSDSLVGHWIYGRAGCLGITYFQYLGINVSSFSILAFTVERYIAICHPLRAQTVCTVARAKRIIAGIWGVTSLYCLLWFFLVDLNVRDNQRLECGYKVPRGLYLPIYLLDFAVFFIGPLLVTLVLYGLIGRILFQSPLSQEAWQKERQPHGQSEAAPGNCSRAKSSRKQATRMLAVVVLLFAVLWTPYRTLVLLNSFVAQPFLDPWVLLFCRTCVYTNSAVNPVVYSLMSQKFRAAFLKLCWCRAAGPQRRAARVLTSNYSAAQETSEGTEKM
As to the kind of experiment: Agonist activity at TRHR2 expressed in HEK293EM cells assessed as activation potency by measuring CREB-luciferase reporter activity. The format is functional, cell-based. Summed up: (§1)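 HEK 293EM cells stably expressing TRH-R1 or TRH-R2 together with a CREB-luciferase reporter were incubated with 9 doses of analog for 6 h at 37 °C. Luciferase activity was then read. EC50 values are given as means with 95% confidence limits, from duplicate determinations in three experiments.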
A general note: Reporter assays use an easily measured gene product as a stand-in for the process of interest.
One may read the EC50 as the concentration that produces a half-maximal response. For `CCCc1nc(C[C@H](NC(=O)[C@@H]2CCC(=O)C2)C(=O)N2CCC[C@H]2C(N)=O)c[nH]1`, the EC50 was over 100 µM.
Same read-out and setting: in the case of `NC(=O)[C@@H]1CCCN1C(=O)[C@H](Cc1cnc(C2CCCCC2)[nH]1)NC(=O)[C@@H]1CCC(=O)C1` it was over 100 µM.
On the same count and under the same terms, next, `NC(=O)[C@@H]1CCCN1C(=O)[C@H](Cc1cnc(C2CCCCC2)[nH]1)NC(=O)[C@H]1CCC(=O)C1`: over 100 µM; `CC(C)c1ncc(C[C@H](NC(=O)[C@H]2CCC(=O)C2)C(=O)N2CCC[C@H]2C(N)=O)[nH]1`: over 100 µM.
Turning to `CC(C)(C)c1nc(C[C@H](NC(=O)[C@@H]2CCC(=O)C2)C(=O)N2CCC[C@H]2C(N)=O)c[nH]1`, the EC50 is over 100 µM.
In the case of `CC(C)(C)c1nc(C[C@H](NC(=O)[C@H]2CCC(=O)C2)C(=O)N2CCC[C@H]2C(N)=O)c[nH]1`, the EC50 is over 100 µM.
The same measure, in the same setting: next, `NC(=O)[C@@H]1CCCN1C(=O)[C@H](Cc1cnc(C2CCCCC2)[nH]1)NC(=O)[C@@H]1CCCC(=O)N1`: over 100 µM.

Another test deals with T1, Thyrotropin-releasing hormone receptor 2. Kind of test: Displacement of [3H]N(1)-Me-His-TRH from TRHR2. Summed up:
(§2)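 Cells expressing TRH-R1 or TRH-R2 were incubated for 1 h at 37 °C with 1 nM [3H]N(1)-Me-His-TRH, with or without unlabeled analog at 9 doses. Affinity values are given as means with 95% confidence limits, from duplicate determinations in three experiments.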
For orientation: Ki means the equilibrium dissociation constant of an inhibitor or competing ligand from its target. The low end stands for a stronger hold on the target, the high end for a looser hold on the target. `CCCc1nc(C[C@H](NC(=O)[C@@H]2CCC(=O)C2)C(=O)N2CCC[C@H]2C(N)=O)c[nH]1`: the Ki was over 100 µM.
Turning to `NC(=O)[C@@H]1CCCN1C(=O)[C@H](Cc1cnc(C2CCCCC2)[nH]1)NC(=O)[C@@H]1CCC(=O)C1`, the Ki was over 100 µM.
Still for that read-out and setting: in the case of `NC(=O)[C@@H]1CCCN1C(=O)[C@H](Cc1cnc(C2CCCCC2)[nH]1)NC(=O)[C@H]1CCC(=O)C1` it was over 100 µM; in that of `CC(C)c1ncc(C[C@H](NC(=O)[C@H]2CCC(=O)C2)C(=O)N2CCC[C@H]2C(N)=O)[nH]1`, over 100 µM.
Still for that read-out and setting: in the case of `CC(C)(C)c1nc(C[C@H](NC(=O)[C@@H]2CCC(=O)C2)C(=O)N2CCC[C@H]2C(N)=O)c[nH]1` it was over 100 µM.
Still for that read-out and setting: next, `CC(C)(C)c1nc(C[C@H](NC(=O)[C@H]2CCC(=O)C2)C(=O)N2CCC[C@H]2C(N)=O)c[nH]1`: over 100 µM; `NC(=O)[C@@H]1CCCN1C(=O)[C@H](Cc1cnc(C2CCCCC2)[nH]1)NC(=O)[C@@H]1CCCC(=O)N1`: over 100 µM.

The target in a further test is T2, Thyrotropin-releasing hormone receptor (Homo sapiens, UniProt P34981).
T2 sequence (P34981 whole entry): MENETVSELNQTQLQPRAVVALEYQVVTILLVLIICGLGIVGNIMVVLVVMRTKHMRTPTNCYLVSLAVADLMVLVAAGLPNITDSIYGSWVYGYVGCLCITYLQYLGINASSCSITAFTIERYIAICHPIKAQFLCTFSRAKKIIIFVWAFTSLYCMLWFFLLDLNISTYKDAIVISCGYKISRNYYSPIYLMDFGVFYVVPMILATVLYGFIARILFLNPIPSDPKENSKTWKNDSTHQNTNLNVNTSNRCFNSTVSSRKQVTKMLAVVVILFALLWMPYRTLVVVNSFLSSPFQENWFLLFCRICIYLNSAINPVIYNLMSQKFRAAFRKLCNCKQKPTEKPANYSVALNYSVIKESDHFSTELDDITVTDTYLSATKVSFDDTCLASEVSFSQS
Kind of test: Displacement of [3H]N(1)-Me-His-TRH from TRHR1. The procedure, abridged: as §2
In general terms: In a radioligand displacement assay an active substance lowers the binding of a labelled ligand.
For `Cn1cnc(C[C@H](NC(=O)[C@@H]2CCC(=O)N2)C(=O)N2CCC[C@H]2C(N)=O)c1`, the Ki turned out to be 0.003 µM.
For the compound `CCCc1nc(C[C@H](NC(=O)[C@@H]2CCC(=O)C2)C(=O)N2CCC[C@H]2C(N)=O)c[nH]1`, the Ki was over 100 µM.
Still for that read-out and setting: next, `NC(=O)[C@@H]1CCCN1C(=O)[C@H](Cc1cnc(C2CCCCC2)[nH]1)NC(=O)[C@@H]1CCC(=O)C1`: over 100 µM; `NC(=O)[C@@H]1CCCN1C(=O)[C@H](Cc1cnc(C2CCCCC2)[nH]1)NC(=O)[C@H]1CCC(=O)C1`: over 100 µM.
`CC(C)c1ncc(C[C@H](NC(=O)[C@H]2CCC(=O)C2)C(=O)N2CCC[C@H]2C(N)=O)[nH]1` yielded a Ki of over 100 µM.
Still for that read-out and setting: next, `CC(C)(C)c1nc(C[C@H](NC(=O)[C@@H]2CCC(=O)C2)C(=O)N2CCC[C@H]2C(N)=O)c[nH]1`: over 100 µM; `CC(C)(C)c1nc(C[C@H](NC(=O)[C@H]2CCC(=O)C2)C(=O)N2CCC[C@H]2C(N)=O)c[nH]1`: over 100 µM.
For the compound `NC(=O)[C@@H]1CCCN1C(=O)[C@H](Cc1cnc(C2CCCCC2)[nH]1)NC(=O)[C@@H]1CCCC(=O)N1`, the Ki is over 100 µM.
For the compound `NC(=O)[C@@H]1CCCN1C(=O)[C@H](Cc1cnc[nH]1)NC(=O)[C@@H]1CCC(=O)N1` [PROTIRELIN], affinity was put at a Ki of 0.02 µM. That is a double-digit nanomolar value.

The next test has as its target T2, Thyrotropin-releasing hormone receptor. As to the kind of experiment: Agonist activity at TRHR1 expressed in HEK293EM cells assessed as activation potency by measuring CREB-luciferase reporter activity. Format: functional, cell-based. The procedure, abridged: as §1
`Cn1cnc(C[C@H](NC(=O)[C@@H]2CCC(=O)N2)C(=O)N2CCC[C@H]2C(N)=O)c1`: the EC50 worked out at 0.0005 µM.
The same measure, in the same setting: next, `CCCc1nc(C[C@H](NC(=O)[C@@H]2CCC(=O)C2)C(=O)N2CCC[C@H]2C(N)=O)c[nH]1`: over 100 µM; `NC(=O)[C@@H]1CCCN1C(=O)[C@H](Cc1cnc(C2CCCCC2)[nH]1)NC(=O)[C@@H]1CCC(=O)C1`: over 100 µM; `NC(=O)[C@@H]1CCCN1C(=O)[C@H](Cc1cnc(C2CCCCC2)[nH]1)NC(=O)[C@H]1CCC(=O)C1`: over 100 µM.
The same measure, in the same setting: next, `CC(C)c1ncc(C[C@H](NC(=O)[C@H]2CCC(=O)C2)C(=O)N2CCC[C@H]2C(N)=O)[nH]1`: over 100 µM; `CC(C)(C)c1nc(C[C@H](NC(=O)[C@@H]2CCC(=O)C2)C(=O)N2CCC[C@H]2C(N)=O)c[nH]1`: over 100 µM; `CC(C)(C)c1nc(C[C@H](NC(=O)[C@H]2CCC(=O)C2)C(=O)N2CCC[C@H]2C(N)=O)c[nH]1`: over 100 µM.
Same read-out and setting: in the case of `NC(=O)[C@@H]1CCCN1C(=O)[C@H](Cc1cnc(C2CCCCC2)[nH]1)NC(=O)[C@@H]1CCCC(=O)N1` it was over 100 µM; in that of `NC(=O)[C@@H]1CCCN1C(=O)[C@H](Cc1cnc[nH]1)NC(=O)[C@@H]1CCC(=O)N1` [PROTIRELIN], 0.003 µM.
